Measured values taken from ChEMBL document CHEMBL4400546, “A Cinchona Alkaloid Antibiotic That Appears To Target ATP Synthase in Streptococcus pneumoniae” (J Med Chem, 2019).
Converted amounts (≈) assume the structure as drawn. The source made the active and inactive calls. The calls are words filed in the database; no cut-off is given here.

What was measured:
[1] = Mitochondrial toxicity in human HepG2 cells assessed as reduction in cell viability after 24 hrs in presence of galactose by CellTiter-Glo assay; format: cell-based
Method in brief: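 HepG2 cells are grown in DMEM supplemented with 10 mM galactose or 10 mM glucose and treated for 24 h. Viability is read by CellTiter-Glo luminescence. The CC90 is the concentration inhibiting 90% of cell viability, taken from dose–response curves. Oligomycin and tamoxifen serve as controls.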

[2] = Mitochondrial toxicity in human HepG2 cells assessed as reduction in cell viability after 24 hrs in presence of glucose by CellTiter-Glo assay; format: cell-based
Method in brief: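 HepG2 cells grown in DMEM with 10 mM glucose, treated 24 h; viability read by CellTiter-Glo luminescence. Value is the concentration giving 90% loss of viability (CC90) from dose-response curves, top concentration 300 µM.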

Streptococcus pneumoniae [3] = assay: Potentiation of rifampicin-induced antibacterial activity against Streptococcus pneumoniae D39 at 2 times MIC after 20 hrs by checkerboard assay; format: functional
Method in brief: (§1)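 Checkerboard combination assay in S. pneumoniae D39 with the partner antibiotic. Fractional inhibitory concentration indices were calculated, and the minimum FICI was taken per combination. Three to four independent checkerboards were run.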

Streptococcus pneumoniae [4] = assay: Potentiation of penicillin-induced antibacterial activity against Streptococcus pneumoniae D39 at 2 times MIC after 20 hrs by checkerboard assay; format: functional; method in brief: as §1
Streptococcus pneumoniae [5] = assay: Potentiation of levofloxacin-induced antibacterial activity against Streptococcus pneumoniae D39 at 2 times MIC after 20 hrs by checkerboard assay; format: functional; method in brief: as §1
Streptococcus pneumoniae [6] = assay: Antibacterial activity against Streptococcus pneumoniae D39 after 20 hrs by CLSI-based microdilution method; format: functional; details: D39, 20 h
[7] = Cytotoxicity against human HepG2 cells assessed as reduction in cell viability after 48 hrs by Alamar Blue assay; format: cell-based
Streptococcus pneumoniae [8] = assay: Bactericidal activity against Streptococcus pneumoniae D39 after 24 hrs; format: functional; details: D39, 24 h
Streptococcus pneumoniae [9] = assay: Bacteriostatic activity against Streptococcus pneumoniae D39 at 1 to 5 times MIC after 18 hrs by time-kill assay; format: functional, organism-based
Method in brief: (§2)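 Time-kill in S. pneumoniae D39 at multiples of MIC. Killing is followed by OD620 up to 18 h, with CFU determined at each time point by plating. Vancomycin is the positive control. Four independent experiments.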

Streptococcus pneumoniae [10] = assay: Bacteriostatic activity against Streptococcus pneumoniae D39 up 100 times MIC after 18 hrs by time-kill assay; format: functional, organism-based; method in brief: as §2
Streptococcus pneumoniae [11] = assay: Antibacterial activity against Streptococcus pneumoniae R6 after 20 hrs by CLSI-based microdilution method; format: functional; details: R6, 20 h
Streptococcus pneumoniae [12] = assay: Bacteriostatic activity against Streptococcus pneumoniae D39 assessed as resistant frequency at 4 to 16 times MIC after 24 hrs by time-kill assay; format: functional, organism-based
Streptococcus pneumoniae [13] = assay: Antibacterial activity against amoxicillin/penicillin/cefotaxime/erythromycin/tetracycline-resistant Streptococcus pneumoniae TH2784 (19F) after 20 hrs by CLSI-based microdilution method; format: functional
Streptococcus pneumoniae [14] = assay: Antibacterial activity against amoxicillin/penicillin/chloramphenicol/erythromycin/meropenem/cefotaxime-resistant Streptococcus pneumoniae TH2582 (19A) after 20 hrs by CLSI-based microdilution method; format: functional
Streptococcus pneumoniae [15] = assay: Antibacterial activity against amoxicillin/penicillin/erythromycin/ertapenem/moxifloxacin/cefotaxime-resistant Streptococcus pneumoniae TH2889 (6B) after 20 hrs by CLSI-based microdilution method; format: functional
Streptococcus pneumoniae [16] = assay: Antibacterial activity against penicillin/erythromycin/meropenem/tetracycline-resistant Streptococcus pneumoniae TH2863 (19F) after 20 hrs by CLSI-based microdilution method; format: functional
Streptococcus pneumoniae [17] = assay: Antibacterial activity against optochin-resistant Streptococcus pneumoniae R6 expressing atpE G142C mutant after 20 hrs by CLSI-based microdilution method; format: functional; details: R6, 20 h
Streptococcus pneumoniae [18] = assay: Antibacterial activity against optochin-resistant Streptococcus pneumoniae R6 expressing atpE G145A mutant after 20 hrs by CLSI-based microdilution method; format: functional; details: R6, 20 h
[19] = tested on: Streptococcus pneumoniae D39; assay: Inhibition of wild-type Streptococcus pneumoniae D39 ATP synthase atpE assessed as intracellular pH at 0.0625 ug/ml measured at 5 mins by pH-sensitive GFP-based fluorescence assay (reference value: 7.34 +/- 0.04); format: cell-based
Method in brief: (§3)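 S. pneumoniae D39 WT and isogenic atpE G142C or G145A mutants carry a plasmid-borne ratiometric pH-sensitive GFP biosensor. Cells are in PBS pH 7.2 with 10 mM glucose and are treated with compound, DMSO (0.5% v/v) or CCCP (10 µM). Intracellular pH is read immediately and at 5-min intervals. Two independent experiments, each in triplicate.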

[20] = tested on: Streptococcus pneumoniae D39; assay: Inhibition of wild-type Streptococcus pneumoniae D39 ATP synthase atpE assessed as intracellular pH at 0.25 ug/ml measured at 5 mins by pH-sensitive GFP-based fluorescence assay (reference value: 7.34 +/- 0.04); format: cell-based; method in brief: as §3
[21] = tested on: Streptococcus pneumoniae D39; assay: Inhibition of wild-type Streptococcus pneumoniae D39 ATP synthase atpE assessed as intracellular pH at 8 ug/ml measured at 5 mins by pH-sensitive GFP-based fluorescence assay (reference value: 7.34 +/- 0.04); format: cell-based; method in brief: as §3
[22] = tested on: Streptococcus pneumoniae D39; assay: Inhibition of wild-type Streptococcus pneumoniae D39 ATP synthase atpE assessed as intracellular pH at 0.0625 ug/ml measured immediately post treatment by pH-sensitive GFP-based fluorescence assay (reference value: 7.34 +/- 0.04); format: cell-based; method in brief: as §3
[23] = tested on: Streptococcus pneumoniae D39; assay: Inhibition of wild-type Streptococcus pneumoniae D39 ATP synthase atpE assessed as intracellular pH at 0.25 ug/ml measured at 10 mins by pH-sensitive GFP-based fluorescence assay (reference value: 7.34 +/- 0.04); format: cell-based; method in brief: as §3
[24] = tested on: Streptococcus pneumoniae D39; assay: Inhibition of wild-type Streptococcus pneumoniae D39 ATP synthase atpE assessed as intracellular pH at 0.25 ug/ml measured at 15 mins by pH-sensitive GFP-based fluorescence assay (reference value: 7.34 +/- 0.04); format: cell-based; method in brief: as §3
[25] = tested on: Streptococcus pneumoniae D39; assay: Inhibition of wild-type Streptococcus pneumoniae D39 ATP synthase atpE G142C mutant assessed as change in intracellular pH at 0.25 ug/ml measured at 5 mins by pH-sensitive GFP-based fluorescence assay (reference value: 7.34 +/- 0.04); format: cell-based; method in brief: as §3
[26] = tested on: Streptococcus pneumoniae D39; assay: Inhibition of wild-type Streptococcus pneumoniae D39 ATP synthase atpE G142C mutant assessed as reduction in intracellular pH at >0.25 to 8 ug/ml measured at 5 mins by pH-sensitive GFP-based fluorescence assay; format: cell-based; method in brief: as §3
[27] = tested on: Streptococcus pneumoniae D39; assay: Inhibition of wild-type Streptococcus pneumoniae D39 ATP synthase atpE G145 mutant assessed as reduction in intracellular pH at >2 ug/ml measured at 5 mins by pH-sensitive GFP-based fluorescence assay; format: cell-based; method in brief: as §3
Staphylococcus aureus = assay: Antibacterial activity against Staphylococcus aureus TH4114 after 20 hrs by CLSI-based microdilution method; format: functional; details: TH4114, 20 h
Streptococcus pyogenes = assay: Antibacterial activity against Streptococcus pyogenes ST157 after 20 hrs by CLSI-based microdilution method; format: functional; details: ST157, 20 h
Streptococcus mitis = assay: Antibacterial activity against Streptococcus mitis ST138 after 20 hrs by CLSI-based microdilution method; format: functional; details: ST138, 20 h
Enterococcus faecium = assay: Antibacterial activity against Enterococcus faecium TH6064 after 20 hrs by CLSI-based microdilution method; format: functional; details: TH6064, 20 h
Enterobacter cloacae = assay: Antibacterial activity against Enterobacter cloacae TH11715 after 20 hrs by CLSI-based microdilution method; format: functional; details: TH11715, 20 h
Escherichia coli = assay: Antibacterial activity against Escherichia coli TH4746 after 20 hrs by CLSI-based microdilution method; format: functional; details: TH4746, 20 h
Klebsiella pneumoniae = assay: Antibacterial activity against Klebsiella pneumoniae ATCC 13883 after 20 hrs by CLSI-based microdilution method; format: functional; details: ATCC 13883, 20 h
Acinetobacter baumannii = assay: Antibacterial activity against Acinetobacter baumannii TH9781 after 20 hrs by CLSI-based microdilution method; format: functional; details: TH9781, 20 h
Pseudomonas aeruginosa = assay: Antibacterial activity against Pseudomonas aeruginosa TH4090 after 20 hrs by CLSI-based microdilution method; format: functional; details: TH4090, 20 h
[28] = tested on: Mycobacterium tuberculosis; assay: Antibacterial activity against Mycobacterium tuberculosis H37Rv after […] by CLSI-based microdilution method; format: functional
Streptococcus pneumoniae [29] = assay: Potentiation of vancomycin-induced antibacterial activity against Streptococcus pneumoniae D39 at 2 times MIC after 20 hrs by checkerboard assay; format: functional; method in brief: as §1
Streptococcus pneumoniae [30] = assay: Bacteriostatic activity against Streptococcus pneumoniae D39 at 1 to 5 times MIC using 10^7CFU inoculum after 18 hrs by time-kill assay; format: functional, organism-based; method in brief: as §2
Streptococcus pneumoniae [31] = assay: Bactericidal activity against Streptococcus pneumoniae D39 assessed as fold reduction in CFU at 5 times MIC after 3 hrs by time-kill assay relative to control; format: functional; method in brief: as §2

Compound: CC=C1C[N@]2CC[C@H]1C[C@H]2[C@H](O)c1ccnc2ccc(OC3CCC3)cc12
- CC90 at 24 h [1]: 150 µM
- CC90 at 24 h [2]: 150 µM
- FIC (Streptococcus pneumoniae [3]): 0.63 - 1
- FIC (Streptococcus pneumoniae [4]): 0.63 - 1
- FIC (Streptococcus pneumoniae [5]): 0.63 - 1
- MIC (Streptococcus pneumoniae [6]): 0.7 µM (≈ 0.255 µg/mL)
- CC50 at 48 h [7]: 56 µM
- MBC (Streptococcus pneumoniae [8]): 1 to 2 µg/mL (≈ 2.74 to 5.49 µM)
- Activity (Streptococcus pneumoniae [9]): Active
- Activity (Streptococcus pneumoniae [10]): Active
- MIC (Streptococcus pneumoniae [11]): 0.5 µg/mL (≈ 1.37 µM)
- Activity (Streptococcus pneumoniae [12]): Active
- MIC (Streptococcus pneumoniae [13]): 0.5 µg/mL (≈ 1.37 µM)
- MIC (Streptococcus pneumoniae [14]): 0.25 to 0.5 µg/mL (≈ 0.686 to 1.37 µM)
- MIC (Streptococcus pneumoniae [15]): 0.5 µg/mL (≈ 1.37 µM)
- MIC (Streptococcus pneumoniae [16]): 0.5 to 1 µg/mL (≈ 1.37 to 2.74 µM)
- MIC (Streptococcus pneumoniae [17]): 8 to 16 µg/mL (≈ 21.9 to 43.9 µM)
- MIC (Streptococcus pneumoniae [18]): 4 µg/mL (≈ 11 µM)
- pH [19]: 7.02
- pH [20]: 6.82
- pH [21]: 6.66
- pH [22]: 7.11
- pH [23]: 6.68
- deltapH [24]: -0.52
- deltapH [25]: < 0.03
- inhibition [26]: Active
- inhibition [27]: Active
- MIC (Staphylococcus aureus): 128 µg/mL (≈ 351 µM)
- MIC (Streptococcus pyogenes): 32 µg/mL (≈ 87.8 µM)
- MIC (Streptococcus mitis): 16 µg/mL (≈ 43.9 µM)
- MIC (Enterococcus faecium): 64 to 128 µg/mL (≈ 176 to 351 µM)
- MIC (Enterobacter cloacae): > 128 µg/mL
- MIC (Escherichia coli): > 128 µg/mL
- MIC (Klebsiella pneumoniae): 128 µg/mL (≈ 351 µM)
- MIC (Acinetobacter baumannii): 128 µg/mL (≈ 351 µM)
- MIC (Pseudomonas aeruginosa): > 128 µg/mL
- MIC [28]: > 256 µg/mL
- FIC (Streptococcus pneumoniae [29]): 0.63 - 1
- Activity (Streptococcus pneumoniae [30]): Active

Compound: CN[C@H](CC(C)C)C(=O)N[C@H]1C(=O)N[C@@H](CC(N)=O)C(=O)N[C@H]2C(=O)N[C@H]3C(=O)N[C@H](C(=O)N[C@H](C(=O)O)c4cc(O)cc(O)c4-c4cc3ccc4O)[C@H](O)c3ccc(c(Cl)c3)Oc3cc2cc(c3O[C@@H]2O[C@H](CO)[C@@H](O)[C@H](O)[C@H]2O[C@H]2C[C@](C)(N)[C@H](O)[C@H](C)O2)Oc2ccc(cc2Cl)[C@H]1O [VANCOMYCIN]
- fold change (FC) (Streptococcus pneumoniae [31]): 1000
